Results published in ChEMBL document CHEMBL1671716, “Antimicrobial susceptibility patterns for recent clinical isolates of anaerobic bacteria in South Korea” (2010).
≈ marks a conversion by molar mass, not a printed value.

Key:
[1] = system: Bacteroides thetaiotaomicron; assay: Antimicrobial activity against Bacteroides thetaiotaomicron after 48 hrs by agar dilution method; assay type: functional
Outline: (§1)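 MICs on clinical anaerobe isolates by the CLSI agar dilution method. Inoculum of 10^5 CFU applied with a Steers replicator. Plates incubated 48 h at 37°C in an anaerobic chamber.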

Finegoldia magna [2] = assay: Antimicrobial activity against Finegoldia magna after 48 hrs by agar dilution method; assay type: functional
Outline: (§2)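 CLSI agar dilution (M11-A7); inoculum 10^5 CFU applied by replicator; plates incubated anaerobically 48 h at 37°C. For piperacillin-tazobactam, tazobactam held constant at 4 μg/ml.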

Eggerthella lenta [3] = assay: Antimicrobial activity against Eubacterium lentum assessed as percent resistant isolates after 48 hrs by agar dilution method; assay type: functional
Outline: (§3)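 CLSI agar dilution on recent Korean clinical anaerobe isolates. Inoculum 10^5 CFU per spot by replicator. Plates incubated in an anaerobic chamber at 37°C for 48 h. For piperacillin plus tazobactam, tazobactam was held constant at 4 μg/ml. Resistance and susceptibility rates derived from MICs.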

Bifidobacterium sp. [4] = assay: Antimicrobial activity against Bifidobacterium sp. assessed as percent resistant isolates after 48 hrs by agar dilution method; assay type: functional; outline: as §3
[5] = system: Porphyromonas asaccharolytica; assay: Antimicrobial activity against Porphyromonas asaccharolytica after 48 hrs by agar dilution method; assay type: functional; outline: as §2
Schaalia meyeri [6] = assay: Antimicrobial activity against Actinomyces meyeri assessed as percent resistant isolates after 48 hrs by agar dilution method; assay type: functional; outline: as §3
[7] = system: Bacteroides thetaiotaomicron; assay: Antimicrobial activity against Bacteroides thetaiotaomicron assessed as percent susceptible isolates after 48 hrs by agar dilution method; assay type: functional
Bacteroides ovatus [8] = assay: Antimicrobial activity against Bacteroides ovatus after 48 hrs by agar dilution method; assay type: functional; outline: as §1
Hoylesella oralis = assay: Antimicrobial activity against Prevotella oralis assessed as percent susceptible isolates after 48 hrs by agar dilution method; assay type: functional
Outline: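 CLSI agar dilution MIC testing of clinical isolates. 10^5 CFU spotted by replicator, plates incubated 48 h at 37°C in an anaerobic chamber. Susceptibility rates derived from the MICs.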

Eubacterium sp. [9] = assay: Antimicrobial activity against Eubacterium sp. assessed as percent resistant isolates after 48 hrs by agar dilution method; assay type: functional; outline: as §3
Phocaeicola vulgatus [10] = assay: Antimicrobial activity against Bacteroides vulgatus assessed as percent susceptible isolates after 48 hrs by agar dilution method; assay type: functional
Bacteroides caccae [11] = assay: Antimicrobial activity against Bacteroides caccae assessed as percent susceptible isolates after 48 hrs by agar dilution method; assay type: functional
Prevotella bivia = assay: Antimicrobial activity against Prevotella bivia after 48 hrs by agar dilution method; assay type: functional; outline: as §2
Bacteroides ovatus [12] = assay: Antimicrobial activity against Bacteroides ovatus assessed as percent resistant isolates after 48 hrs by agar dilution method; assay type: functional; outline: as §3
Parvimonas micra = assay: Antimicrobial activity against Peptostreptococcus micros after 48 hrs by agar dilution method; assay type: functional; outline: as §2
Clostridioides difficile [13] = assay: Antimicrobial activity against Clostridium difficile after 48 hrs by agar dilution method; assay type: functional
Actinomyces naeslundii = assay: Antimicrobial activity against Actinomyces naeslundii after 48 hrs by agar dilution method; assay type: functional; outline: as §1
Schaalia odontolytica [14] = assay: Antimicrobial activity against Actinomyces odontolyticus assessed as percent susceptible isolates after 48 hrs by agar dilution method; assay type: functional
Bacteroides caccae [15] = assay: Antimicrobial activity against Bacteroides caccae assessed as percent resistant isolates after 48 hrs by agar dilution method; assay type: functional; outline: as §3
[16] = system: Bifidobacterium adolescentis; assay: Antimicrobial activity against Bifidobacterium adolescentis after 48 hrs by agar dilution method; assay type: functional; outline: as §1
Finegoldia magna [17] = assay: Antimicrobial activity against Finegoldia magna assessed as percent susceptible isolates after 48 hrs by agar dilution method; assay type: functional; outline: as §2
[18] = system: Parabacteroides distasonis; assay: Antimicrobial activity against Bacteroides distasonis assessed as percent resistant isolates after 48 hrs by agar dilution method; assay type: functional; outline: as §3
[19] = system: Peptostreptococcus anaerobius; assay: Antimicrobial activity against Peptostreptococcus anaerobius assessed as percent susceptible isolates after 48 hrs by agar dilution method; assay type: functional; outline: as §3
Anaerococcus prevotii = assay: Antimicrobial activity against Anaerococcus prevotii after 48 hrs by agar dilution method; assay type: functional; outline: as §1
Bifidobacterium sp. [20] = assay: Antimicrobial activity against Bifidobacterium sp. assessed as percent susceptible isolates after 48 hrs by agar dilution method; assay type: functional; outline: as §2
Eggerthella lenta [21] = assay: Antimicrobial activity against Eubacterium lentum assessed as percent susceptible isolates after 48 hrs by agar dilution method; assay type: functional; outline: as §2
[22] = system: Parabacteroides distasonis; assay: Antimicrobial activity against Bacteroides distasonis assessed as percent susceptible isolates after 48 hrs by agar dilution method; assay type: functional
Clostridioides difficile [23] = assay: Antimicrobial activity against Clostridium difficile assessed as percent susceptible isolates after 48 hrs by agar dilution method; assay type: functional
Prevotella buccae [24] = assay: Antimicrobial activity against Prevotella buccae assessed as percent susceptible isolates after 48 hrs by agar dilution method; assay type: functional, Segatella buccae; outline: as §2
Prevotella intermedia [25] = assay: Antimicrobial activity against Prevotella intermedia assessed as percent resistant isolates after 48 hrs by agar dilution method; assay type: functional; outline: as §3
Eubacterium sp. [26] = assay: Antimicrobial activity against Eubacterium sp. assessed as percent susceptible isolates after 48 hrs by agar dilution method; assay type: functional; outline: as §2
[27] = system: Peptostreptococcus anaerobius; assay: Antimicrobial activity against Peptostreptococcus anaerobius after 48 hrs by agar dilution method; assay type: functional; outline: as §2
[28] = system: Bifidobacterium adolescentis; assay: Antimicrobial activity against Bifidobacterium adolescentis assessed as percent susceptible isolates after 48 hrs by agar dilution method; assay type: functional
Schaalia odontolytica [29] = assay: Antimicrobial activity against Actinomyces odontolyticus assessed as percent resistant isolates after 48 hrs by agar dilution method; assay type: functional; outline: as §3
Prevotella intermedia [30] = assay: Antimicrobial activity against Prevotella intermedia after 48 hrs by agar dilution method; assay type: functional; outline: as §2
Clostridium perfringens = assay: Antimicrobial activity against Clostridium perfringens after 48 hrs by agar dilution method; assay type: functional
Finegoldia magna [31] = assay: Antimicrobial activity against Finegoldia magna assessed as percent resistant isolates after 48 hrs by agar dilution method; assay type: functional; outline: as §3
Bacteroides fragilis = assay: Antimicrobial activity against Bacteroides fragilis assessed as percent susceptible isolates after 48 hrs by agar dilution method; assay type: functional
Schaalia meyeri [32] = assay: Antimicrobial activity against Actinomyces meyeri assessed as percent susceptible isolates after 48 hrs by agar dilution method; assay type: functional
Bifidobacterium sp. [33] = assay: Antimicrobial activity against Bifidobacterium sp. after 48 hrs by agar dilution method; assay type: functional; outline: as §1
Fusobacterium necrogenes = assay: Antimicrobial activity against Fusobacterium necrogenes after 48 hrs by agar dilution method; assay type: functional; outline: as §2
Actinomyces israelii = assay: Antimicrobial activity against Actinomyces israelii assessed as percent resistant isolates after 48 hrs by agar dilution method; assay type: functional; outline: as §3
Prevotella buccae [34] = assay: Antimicrobial activity against Prevotella buccae after 48 hrs by agar dilution method; assay type: functional; settings: Segatella buccae; outline: as §2
Phocaeicola vulgatus [35] = assay: Antimicrobial activity against Bacteroides vulgatus after 48 hrs by agar dilution method; assay type: functional; outline: as §1

## CCC[C@@H]1C[C@@H](C(=O)N[C@@H]([C@H]2O[C@H](SC)[C@H](O)[C@@H](O)[C@H]2O)[C@H](C)Cl)N(C)C1 [CLINDAMYCIN]
[1]
  MIC50: > 128 µg/mL
  MIC90: > 128 µg/mL
Finegoldia magna [2]
  MIC50: 0.25 µg/mL (≈ 0.588 µM)
  MIC90: 64 µg/mL (≈ 151 µM)
Eggerthella lenta [3]
  Activity: 15%
Bifidobacterium sp. [4]
  Activity: 15%
[5]
  MIC: 0.06 µg/mL (≈ 0.141 µM)
Schaalia meyeri [6]
  Activity: 15%
[7]
  Activity: 16%
Bacteroides ovatus [8]
  MIC50: > 128 µg/mL
  MIC90: > 128 µg/mL
Hoylesella oralis
  Activity: 50%
Eubacterium sp. [9]
  Activity: 15%
Phocaeicola vulgatus [10]
  Activity: 16%
Bacteroides caccae [11]
  Activity: 16%
Prevotella bivia
  MIC50: ≤ 0.06 µg/mL
  MIC90: 128 µg/mL (≈ 301 µM)
Bacteroides ovatus [12]
  Activity: 68%
Parvimonas micra
  MIC50: 0.125 µg/mL (≈ 0.294 µM)
  MIC90: 64 µg/mL (≈ 151 µM)
Clostridioides difficile [13]
  MIC50: 64 µg/mL (≈ 151 µM)
  MIC90: 128 µg/mL (≈ 301 µM)
Actinomyces naeslundii
  MIC: 0.06 µg/mL (≈ 0.141 µM)
  MIC50: 0.06 µg/mL (≈ 0.141 µM)
  MIC90: > 128 µg/mL
Schaalia odontolytica [14]
  Activity: 85%
Bacteroides caccae [15]
  Activity: 68%
[16]
  MIC: 0.06 µg/mL (≈ 0.141 µM)
  MIC50: 0.06 µg/mL (≈ 0.141 µM)
  MIC90: > 128 µg/mL
Finegoldia magna [17]
  Activity: 73%
[18]
  Activity: 68%
[19]
  Activity: 77%
Anaerococcus prevotii
  MIC50: 2 µg/mL (≈ 4.71 µM)
  MIC90: 128 µg/mL (≈ 301 µM)
Bifidobacterium sp. [20]
  Activity: 85%
Eggerthella lenta [21]
  Activity: 85%
[22]
  Activity: 16%
Clostridioides difficile [23]
  Activity: 8%
Prevotella buccae [24]
  Activity: 50%
Prevotella intermedia [25]
  Activity: 0%
Eubacterium sp. [26]
  Activity: 85%
[27]
  MIC50: 0.125 µg/mL (≈ 0.294 µM)
  MIC90: 64 µg/mL (≈ 151 µM)
[28]
  Activity: 85%
Schaalia odontolytica [29]
  Activity: 15%
Prevotella intermedia [30]
  MIC50: ≤ 0.06 µg/mL
  MIC90: ≤ 0.06 µg/mL
Clostridium perfringens
  MIC50: 2 µg/mL (≈ 4.71 µM)
  MIC90: 4 µg/mL (≈ 9.41 µM)
Finegoldia magna [31]
  Activity: 13%
Bacteroides fragilis
  Activity: 67%
Schaalia meyeri [32]
  Activity: 85%
Bifidobacterium sp. [33]
  MIC: 0.06 µg/mL (≈ 0.141 µM)
  MIC50: 0.06 µg/mL (≈ 0.141 µM)
  MIC90: > 128 µg/mL
Fusobacterium necrogenes
  MIC: 0.06 µg/mL (≈ 0.141 µM)
Actinomyces israelii
  Activity: 15%
Prevotella buccae [34]
  MIC50: ≤ 0.06 µg/mL
  MIC90: 128 µg/mL (≈ 301 µM)
Phocaeicola vulgatus [35]
  MIC50: > 128 µg/mL
  MIC90: > 128 µg/mL
